Data on one compound can be found in ChEMBL document CHEMBL4261600 (Eur J Med Chem, 2018).

Active and inactive are the calls of the source.

The test system of assay [1] is Tyrosine-protein kinase ABL1 (Homo sapiens), P00519 [M351T]. In words: Binding affinity to human phosphorylated ABL1 M351T mutant (S229 to K512 residues) expressed in mammalian expression system assessed as remaining unbound target protein level at 1000 nM by Kinomescan method relative to control. The procedure, abridged: (§1)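 Single-point competition binding screen across a panel of 468 kinases and mutants, with the inhibitor at 1 μM. Binding is read out as percent of a DMSO control, and targets below 1 percent control were classed as strong binders.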

In assay [2] the target is Atypical kinase COQ8A, mitochondrial (Homo sapiens) (UniProt Q8NI60). As to the kind of experiment: Binding affinity to wild-type human […] length ADCK3 (M280 to Q647 residues) expressed in bacterial expression system assessed as remaining unbound target protein level at 1000 nM by Kinomescan method relative to control. A digest of the protocol: as §1
Assay [3] deals with RAC-beta serine/threonine-protein kinase (Homo sapiens) (UniProt P31751). As to the kind of experiment: Binding affinity to wild-type human partial length AKT2 expressed in bacterial expression system assessed as remaining unbound target protein level at 1000 nM by Kinomescan method relative to control. The procedure, abridged: (§2)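 Profiled in a KINOMEscan binding panel with the inhibitor at a single concentration of 1 μM. Binding to each kinase was read out as percent of control, relative to a DMSO control. Strong binders were defined as those with a percent control value below 1.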

The target in assay [4] is Aurora kinase A (Homo sapiens) (UniProt O14965). In words: Binding affinity to wild-type human partial length AURKA (E122 to K401 residues) expressed in mammalian expression system assessed as remaining unbound target protein level at 1000 nM by Kinomescan method relative to control. The procedure, abridged:
as §2

The target in assay [5] is Aurora kinase B (Homo sapiens) (UniProt Q96GD4). In words: Binding affinity to wild-type human partial length AURKB (D25 to A303 residues) expressed in mammalian expression system assessed as remaining unbound target protein level at 1000 nM by Kinomescan method relative to control. A digest of the protocol: as §2
Assay [6] concerns the target Calcium/calmodulin-dependent protein kinase type 1D (Homo sapiens) (UniProt Q8IU85). As to the kind of experiment: Binding affinity to wild-type human partial length CAMK1D (M1 to K299 residues) expressed in bacterial expression system assessed as remaining unbound target protein level at 1000 nM by Kinomescan method relative to control. A digest of the protocol:
as §2

The target of assay [7] is Dual specificity protein kinase CLK4 (Homo sapiens) (UniProt Q9HAZ1). As to the kind of experiment: Binding affinity to wild-type human partial length CLK4 (R135 to K481 residues) expressed in bacterial expression system assessed as remaining unbound target protein level at 1000 nM by Kinomescan method relative to control. A digest of the protocol: (§3)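 KINOMEscan competition binding profile across a panel of 468 kinases and mutants, with the inhibitor tested at a single concentration of 1 μM. Binding is reported as percent of control, meaning signal relative to a DMSO control.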

For assay [8], the target named is Megakaryocyte-associated tyrosine-protein kinase (Homo sapiens) (UniProt P42679). In words: Binding affinity to wild-type human full length CTK (M43 to P508 residues) expressed in mammalian expression system assessed as remaining unbound target protein level at 1000 nM by Kinomescan method relative to control. A digest of the protocol:
as §1

Assay [9] deals with Focal adhesion kinase 1 (Homo sapiens) (UniProt Q05397). In words: Binding affinity to wild-type human partial length FAK (D402 to R696 residues) expressed in bacterial expression system assessed as remaining unbound target protein level at 1000 nM by Kinomescan method relative to control.
Assay [10] has as its system Receptor-type tyrosine-protein kinase FLT3 (Homo sapiens), P36888 [UNDEFINED MUTATION]. As to the kind of experiment: Binding affinity to human partial length FLT3 ITD mutant expressed in bacterial expression system assessed as remaining unbound target protein level at 1000 nM by Kinomescan method relative to control. The procedure, abridged: (§4)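 KINOMEscan competition-binding profiling across the panel of 468 kinases and mutants, with inhibitor tested at 1 μM. Binding is expressed as percent of control, with DMSO as the reference control.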

The target in assay [11] is Glycogen synthase kinase-3 beta (Homo sapiens) (UniProt P49841). In words: Binding affinity to wild-type human full length GSK3B (M1 to T433 residues) expressed in mammalian expression system assessed as remaining unbound target protein level at 1000 nM by Kinomescan method relative to control. The procedure, abridged: as §1
Sequence of Glycogen synthase kinase-3 beta (Homo sapiens) (P49841 whole entry, looked up, the tested form may be a part): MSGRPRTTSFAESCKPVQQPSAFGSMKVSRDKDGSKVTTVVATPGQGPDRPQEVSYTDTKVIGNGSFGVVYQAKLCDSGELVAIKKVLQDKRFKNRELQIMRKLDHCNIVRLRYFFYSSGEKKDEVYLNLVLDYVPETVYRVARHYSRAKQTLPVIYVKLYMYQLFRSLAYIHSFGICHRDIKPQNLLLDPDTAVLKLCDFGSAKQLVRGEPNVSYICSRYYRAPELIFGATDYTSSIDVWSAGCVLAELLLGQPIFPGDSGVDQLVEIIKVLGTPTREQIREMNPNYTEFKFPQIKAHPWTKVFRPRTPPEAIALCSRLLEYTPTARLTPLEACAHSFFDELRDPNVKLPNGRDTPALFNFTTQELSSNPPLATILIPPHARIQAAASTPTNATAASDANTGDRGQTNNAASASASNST
The target in assay [12] is Serine/threonine-protein kinase MARK2 (Homo sapiens) (UniProt Q7KZI7). In words: Binding affinity to wild-type human partial length MARK2 (M1 to R450 residues) expressed in bacterial expression system assessed as remaining unbound target protein level at 1000 nM by Kinomescan method relative to control.
Assay [13] concerns the target Misshapen-like kinase 1 (Homo sapiens) (UniProt Q8N4C8). As to the kind of experiment: Binding affinity to wild-type human partial length MINK (M1 to K312 residues) expressed in mammalian expression system assessed as remaining unbound target protein level at 1000 nM by Kinomescan method relative to control.
For assay [14], the system named is Phosphatidylinositol 4,5-bisphosphate 3-kinase catalytic subunit alpha isoform (Homo sapiens), P42336 [Q546K]. In words: Binding affinity to human partial length PIK3CA Q546K mutant (R108 to N1068 residues) expressed in mammalian expression system assessed as remaining unbound target protein level at 1000 nM by Kinomescan method relative to control. A digest of the protocol:
as §4

For assay [15], the target named is 1-phosphatidylinositol 3-phosphate 5-kinase (Homo sapiens) (UniProt Q9Y2I7). As to the kind of experiment: Binding affinity to wild-type human partial length PIKFYVE (F1512 to C2098 residues) expressed in mammalian expression system assessed as remaining unbound target protein level at 1000 nM by Kinomescan method relative to control.
Assay [16] has as its target Serine/threonine-protein kinase PLK2 (Homo sapiens) (UniProt Q9NYY3). As to the kind of experiment: Binding affinity to wild-type human partial length PLK2 (H58 to F354 residues) expressed in mammalian expression system assessed as remaining unbound target protein level at 1000 nM by Kinomescan method relative to control.
Assay [17] deals with Non-receptor tyrosine-protein kinase TNK1 (Homo sapiens) (UniProt Q13470). In words: Binding affinity to wild-type human full length TNK1 (M1 to P661 residues) expressed in bacterial expression system assessed as remaining unbound target protein level at 1000 nM by Kinomescan method relative to control. A digest of the protocol: as §3
Sequence of Non-receptor tyrosine-protein kinase TNK1 (Homo sapiens) (Q13470 whole entry, the tested form may be a part): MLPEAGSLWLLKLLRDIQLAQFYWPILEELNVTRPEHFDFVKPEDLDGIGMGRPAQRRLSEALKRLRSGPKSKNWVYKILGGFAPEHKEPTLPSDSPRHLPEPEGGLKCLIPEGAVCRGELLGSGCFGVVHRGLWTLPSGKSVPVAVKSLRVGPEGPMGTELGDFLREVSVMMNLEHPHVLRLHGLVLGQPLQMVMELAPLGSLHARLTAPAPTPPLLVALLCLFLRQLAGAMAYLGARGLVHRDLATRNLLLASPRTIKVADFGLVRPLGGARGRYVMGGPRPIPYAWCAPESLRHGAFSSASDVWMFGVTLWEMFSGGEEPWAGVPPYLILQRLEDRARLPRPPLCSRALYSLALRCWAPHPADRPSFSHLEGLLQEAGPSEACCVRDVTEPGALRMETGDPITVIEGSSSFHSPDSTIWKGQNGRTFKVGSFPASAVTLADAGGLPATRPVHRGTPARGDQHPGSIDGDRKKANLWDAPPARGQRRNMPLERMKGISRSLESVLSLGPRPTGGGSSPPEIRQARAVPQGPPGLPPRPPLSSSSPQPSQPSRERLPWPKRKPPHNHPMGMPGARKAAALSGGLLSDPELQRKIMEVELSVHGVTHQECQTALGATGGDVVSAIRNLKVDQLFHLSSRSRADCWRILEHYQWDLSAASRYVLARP
The target of assay [18] is Serine/threonine-protein kinase TNNI3K (Homo sapiens) (UniProt Q59H18). In words: Binding affinity to wild-type human full length TNNI3K (M1 to S835 residues) expressed in bacterial expression system assessed as remaining unbound target protein level at 1000 nM by Kinomescan method relative to control. The procedure, abridged: as §3
Sequence of Serine/threonine-protein kinase TNNI3K (Homo sapiens) (Q59H18 whole entry, the tested form may be a part): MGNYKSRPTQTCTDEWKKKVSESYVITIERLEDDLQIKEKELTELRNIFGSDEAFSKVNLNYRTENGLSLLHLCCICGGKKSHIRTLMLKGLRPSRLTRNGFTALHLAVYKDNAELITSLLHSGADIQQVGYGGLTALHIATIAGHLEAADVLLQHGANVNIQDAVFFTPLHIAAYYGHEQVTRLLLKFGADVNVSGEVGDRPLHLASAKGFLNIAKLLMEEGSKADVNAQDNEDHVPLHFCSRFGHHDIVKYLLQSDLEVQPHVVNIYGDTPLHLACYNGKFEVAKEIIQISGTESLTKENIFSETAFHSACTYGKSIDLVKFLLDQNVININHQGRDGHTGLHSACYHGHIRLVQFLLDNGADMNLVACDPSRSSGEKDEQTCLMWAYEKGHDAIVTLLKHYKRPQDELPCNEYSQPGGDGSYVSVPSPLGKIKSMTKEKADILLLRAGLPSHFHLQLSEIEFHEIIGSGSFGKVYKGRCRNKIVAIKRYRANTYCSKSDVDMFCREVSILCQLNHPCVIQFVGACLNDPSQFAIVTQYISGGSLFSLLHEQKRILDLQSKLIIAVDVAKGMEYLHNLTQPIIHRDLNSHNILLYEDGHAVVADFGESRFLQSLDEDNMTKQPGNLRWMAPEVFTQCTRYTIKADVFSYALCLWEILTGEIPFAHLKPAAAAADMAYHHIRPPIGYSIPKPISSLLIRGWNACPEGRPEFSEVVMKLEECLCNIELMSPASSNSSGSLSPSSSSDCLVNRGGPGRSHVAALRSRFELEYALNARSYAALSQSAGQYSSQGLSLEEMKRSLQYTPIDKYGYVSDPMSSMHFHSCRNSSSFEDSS
Assay [19] addresses Serine/threonine-protein kinase VRK2 (Homo sapiens) (UniProt Q86Y07). As to the kind of experiment: Binding affinity to wild-type human partial length VRK2 (M1 to T336 residues) expressed in mammalian expression system assessed as remaining unbound target protein level at 1000 nM by Kinomescan method relative to control.
Assay [20] deals with Mitogen-activated protein kinase kinase kinase 19 (Homo sapiens) (UniProt Q56UN5). As to the kind of experiment: Binding affinity to wild-type human partial length YSK4 (T1019 to H1328 residues) expressed in mammalian expression system assessed as remaining unbound target protein level at 1000 nM by Kinomescan method relative to control.
For a further assay, the system named is MV4-11. In words: Cell cycle arrest in human MV4-11 cells increase in accumulation at G0/G1 phase at 0.01 to 0.03 uM after 24 hrs by propidium iodide/RNase staining based flow cytometric analysis. (In general: In flow cytometry, cells or beads pass a laser one at a time.)

Sequence of Serine/threonine-protein kinase VRK2 (Homo sapiens) (Q86Y07 whole entry, the tested form may be a part): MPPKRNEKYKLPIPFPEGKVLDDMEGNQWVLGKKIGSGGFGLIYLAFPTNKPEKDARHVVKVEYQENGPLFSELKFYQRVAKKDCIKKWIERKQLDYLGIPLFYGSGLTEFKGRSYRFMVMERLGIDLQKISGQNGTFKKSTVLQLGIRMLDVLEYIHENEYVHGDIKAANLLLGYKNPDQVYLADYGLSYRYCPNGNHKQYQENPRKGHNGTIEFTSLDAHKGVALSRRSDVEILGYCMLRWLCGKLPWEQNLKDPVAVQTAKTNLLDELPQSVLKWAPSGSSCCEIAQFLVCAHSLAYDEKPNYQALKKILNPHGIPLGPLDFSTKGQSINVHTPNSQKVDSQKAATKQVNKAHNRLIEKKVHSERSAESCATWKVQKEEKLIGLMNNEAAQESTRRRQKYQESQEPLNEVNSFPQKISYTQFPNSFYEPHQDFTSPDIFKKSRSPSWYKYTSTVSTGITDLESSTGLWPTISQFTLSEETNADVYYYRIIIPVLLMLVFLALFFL
Sequence of Receptor-type tyrosine-protein kinase FLT3 (Homo sapiens), P36888 [UNDEFINED MUTATION] (P36888 whole entry, looked up, change not shown): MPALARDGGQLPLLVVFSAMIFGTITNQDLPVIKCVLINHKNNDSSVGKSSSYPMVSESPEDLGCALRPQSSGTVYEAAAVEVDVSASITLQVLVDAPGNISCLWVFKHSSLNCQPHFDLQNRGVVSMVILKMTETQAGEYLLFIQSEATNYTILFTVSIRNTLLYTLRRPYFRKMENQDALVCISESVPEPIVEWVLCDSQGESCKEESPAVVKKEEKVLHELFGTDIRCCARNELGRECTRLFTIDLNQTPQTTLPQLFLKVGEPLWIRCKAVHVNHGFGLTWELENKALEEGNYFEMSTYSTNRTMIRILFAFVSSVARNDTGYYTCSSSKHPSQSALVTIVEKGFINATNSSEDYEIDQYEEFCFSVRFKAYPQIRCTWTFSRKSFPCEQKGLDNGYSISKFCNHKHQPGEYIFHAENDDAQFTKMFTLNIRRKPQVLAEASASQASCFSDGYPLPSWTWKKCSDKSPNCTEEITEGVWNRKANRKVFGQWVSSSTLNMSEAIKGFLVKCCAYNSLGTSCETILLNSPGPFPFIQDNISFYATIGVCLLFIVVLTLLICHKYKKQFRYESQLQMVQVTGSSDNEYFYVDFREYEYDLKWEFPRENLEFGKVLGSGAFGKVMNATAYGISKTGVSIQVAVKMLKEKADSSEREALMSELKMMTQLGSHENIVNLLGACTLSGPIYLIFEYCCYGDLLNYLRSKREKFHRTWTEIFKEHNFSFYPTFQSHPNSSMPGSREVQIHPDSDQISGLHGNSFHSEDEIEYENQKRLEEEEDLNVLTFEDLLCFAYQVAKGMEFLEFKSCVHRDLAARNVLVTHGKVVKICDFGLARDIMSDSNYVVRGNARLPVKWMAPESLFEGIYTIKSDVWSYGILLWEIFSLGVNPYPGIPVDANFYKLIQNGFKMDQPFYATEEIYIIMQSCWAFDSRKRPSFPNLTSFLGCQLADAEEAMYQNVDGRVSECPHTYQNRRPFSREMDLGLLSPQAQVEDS
Sequence of Aurora kinase A (Homo sapiens) (O14965 whole entry, the tested form may be a part): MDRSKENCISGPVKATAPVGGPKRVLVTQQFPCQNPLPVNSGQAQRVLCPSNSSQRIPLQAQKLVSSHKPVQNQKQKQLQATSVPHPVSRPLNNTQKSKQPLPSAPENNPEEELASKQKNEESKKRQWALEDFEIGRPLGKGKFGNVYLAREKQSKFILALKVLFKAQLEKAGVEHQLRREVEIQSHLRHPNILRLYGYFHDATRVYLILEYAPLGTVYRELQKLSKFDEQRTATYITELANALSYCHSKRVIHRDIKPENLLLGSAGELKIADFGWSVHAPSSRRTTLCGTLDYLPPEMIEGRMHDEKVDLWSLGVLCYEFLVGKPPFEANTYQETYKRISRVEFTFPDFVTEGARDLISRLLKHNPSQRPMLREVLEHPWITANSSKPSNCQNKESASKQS
Sequence of Phosphatidylinositol 4,5-bisphosphate 3-kinase catalytic subunit alpha isoform (Homo sapiens), P42336 [Q546K] (P42336 whole entry Q546K, the tested form may be a part, canonical isoform): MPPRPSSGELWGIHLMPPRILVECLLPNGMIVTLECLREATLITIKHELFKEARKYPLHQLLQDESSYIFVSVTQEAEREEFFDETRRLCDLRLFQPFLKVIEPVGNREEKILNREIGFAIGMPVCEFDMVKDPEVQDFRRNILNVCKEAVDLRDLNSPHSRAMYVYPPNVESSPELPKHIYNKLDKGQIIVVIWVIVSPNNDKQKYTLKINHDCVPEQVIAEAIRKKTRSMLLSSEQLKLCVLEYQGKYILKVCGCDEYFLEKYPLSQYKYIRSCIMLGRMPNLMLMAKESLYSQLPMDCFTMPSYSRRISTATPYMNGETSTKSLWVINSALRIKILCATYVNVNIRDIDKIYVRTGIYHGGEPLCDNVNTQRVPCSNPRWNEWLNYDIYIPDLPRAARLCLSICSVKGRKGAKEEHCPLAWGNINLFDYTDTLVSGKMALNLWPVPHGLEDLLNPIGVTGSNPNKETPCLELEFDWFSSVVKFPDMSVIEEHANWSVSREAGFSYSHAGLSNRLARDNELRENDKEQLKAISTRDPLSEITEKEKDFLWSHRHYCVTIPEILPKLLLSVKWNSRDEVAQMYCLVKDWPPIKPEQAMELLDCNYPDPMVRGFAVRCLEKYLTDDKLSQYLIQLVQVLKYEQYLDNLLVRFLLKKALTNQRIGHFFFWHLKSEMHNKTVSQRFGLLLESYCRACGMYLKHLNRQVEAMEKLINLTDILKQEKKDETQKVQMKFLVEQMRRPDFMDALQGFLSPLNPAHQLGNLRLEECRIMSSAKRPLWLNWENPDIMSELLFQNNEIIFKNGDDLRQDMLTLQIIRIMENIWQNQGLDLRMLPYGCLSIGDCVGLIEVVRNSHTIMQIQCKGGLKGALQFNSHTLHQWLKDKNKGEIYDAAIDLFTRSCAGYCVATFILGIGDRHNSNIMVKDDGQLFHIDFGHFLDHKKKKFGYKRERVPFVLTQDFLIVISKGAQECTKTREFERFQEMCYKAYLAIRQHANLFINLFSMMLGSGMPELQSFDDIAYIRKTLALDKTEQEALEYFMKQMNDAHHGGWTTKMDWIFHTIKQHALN

For `COCCN[C@H]1CC[C@H](Nc2cc(-c3csc(NCC4(C#N)CCOCC4)n3)c(Cl)cn2)CC1`, the Activity in assay [1] amounted to 100%; in [2] it was 88%; in [3] it was 88%; in assay [4], 100%; in [5] it was 100%; in assay [6] it was 100%. Further, the Activity amounted to 9.2% in assay [7]; 96% in [8]; 84% in [9]; 89% in assay [10]; 98% in [11]; 100% in [12]. Besides, the Activity in [13] is 92%; in assay [14], 88%; in [15] it was 95%; in assay [16], 100%; in assay [17], 56%; in assay [18] it was 95%. For the same compound, the Activity in [19] stood at 87%; in [20], 72%. For the same compound, the result in the assay on MV4-11 was Active.
